Assay results published in ChEMBL document CHEMBL1148487, “Chemical and functional identification and characterization of novel sulfated alpha-conotoxins from the cone snail Conus anemone” (J Med Chem, 2004).
Several values for one entry are separate records, joined by “and”; a condition that tells them apart may be missing. Identical values can stand only once.

Key:
[1] = target: Neuronal acetylcholine receptor; alpha3/beta2 (Rattus norvegicus, UniProt P04757+P12390); experiment: Inhibition of rat Nicotinic acetylcholine receptor alpha3-beta2 expressed in Xenopus Oocytes; format: cell-based
Chain of Neuronal acetylcholine receptor; alpha3/beta2 (P04757 whole entry, the tested form may be a part): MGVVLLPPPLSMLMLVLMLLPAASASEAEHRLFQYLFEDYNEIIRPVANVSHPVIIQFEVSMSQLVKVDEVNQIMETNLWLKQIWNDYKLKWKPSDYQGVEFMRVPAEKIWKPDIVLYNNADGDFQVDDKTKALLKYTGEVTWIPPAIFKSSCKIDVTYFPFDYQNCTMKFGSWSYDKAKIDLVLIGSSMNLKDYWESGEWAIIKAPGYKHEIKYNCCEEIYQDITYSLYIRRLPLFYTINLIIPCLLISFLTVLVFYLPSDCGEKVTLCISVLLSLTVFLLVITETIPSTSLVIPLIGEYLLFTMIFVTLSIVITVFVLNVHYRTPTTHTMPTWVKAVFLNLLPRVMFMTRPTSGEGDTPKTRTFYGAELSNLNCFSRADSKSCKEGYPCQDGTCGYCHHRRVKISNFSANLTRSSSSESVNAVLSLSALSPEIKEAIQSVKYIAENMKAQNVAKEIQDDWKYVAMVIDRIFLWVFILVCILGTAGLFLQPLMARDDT
Chain of Neuronal acetylcholine receptor; alpha3/beta2 (P12390 whole entry, the tested form may be a part): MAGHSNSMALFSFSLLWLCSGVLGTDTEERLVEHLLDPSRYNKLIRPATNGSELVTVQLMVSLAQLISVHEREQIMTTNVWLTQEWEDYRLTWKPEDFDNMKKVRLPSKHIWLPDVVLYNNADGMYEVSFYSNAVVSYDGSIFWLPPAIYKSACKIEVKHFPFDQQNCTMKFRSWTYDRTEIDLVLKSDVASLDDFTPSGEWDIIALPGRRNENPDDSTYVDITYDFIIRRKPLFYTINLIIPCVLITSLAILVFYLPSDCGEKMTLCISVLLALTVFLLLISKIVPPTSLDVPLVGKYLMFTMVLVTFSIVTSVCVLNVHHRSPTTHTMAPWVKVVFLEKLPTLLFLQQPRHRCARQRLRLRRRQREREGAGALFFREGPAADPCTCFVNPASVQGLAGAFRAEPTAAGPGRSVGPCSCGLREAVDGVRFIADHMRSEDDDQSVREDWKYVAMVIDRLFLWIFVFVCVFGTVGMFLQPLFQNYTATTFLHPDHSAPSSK
In short: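 Rat nAChR subunit cRNAs (50 nL, 5–50 ng/µL) injected into Xenopus oocytes, kept at 19 °C in ND96 pH 7.4 with gentamycin; two-electrode voltage clamp at −70 mV, 2–10 days post-injection. Peptide added to static bath, 3–10 min before agonist; sub-1 nM also perfused 10–15 min. IC50 from fitted concentration–response curves with Hill slope.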

[2] = target: Neuronal acetylcholine receptor subunit alpha-7 (Rattus norvegicus, UniProt Q05941); experiment: Compound was evaluated for inhibition of rat Nicotinic acetylcholine receptor alpha-7 (nAChR) in Xenopus Oocytes; format: cell-based
Chain of Neuronal acetylcholine receptor subunit alpha-7 (Q05941 whole entry): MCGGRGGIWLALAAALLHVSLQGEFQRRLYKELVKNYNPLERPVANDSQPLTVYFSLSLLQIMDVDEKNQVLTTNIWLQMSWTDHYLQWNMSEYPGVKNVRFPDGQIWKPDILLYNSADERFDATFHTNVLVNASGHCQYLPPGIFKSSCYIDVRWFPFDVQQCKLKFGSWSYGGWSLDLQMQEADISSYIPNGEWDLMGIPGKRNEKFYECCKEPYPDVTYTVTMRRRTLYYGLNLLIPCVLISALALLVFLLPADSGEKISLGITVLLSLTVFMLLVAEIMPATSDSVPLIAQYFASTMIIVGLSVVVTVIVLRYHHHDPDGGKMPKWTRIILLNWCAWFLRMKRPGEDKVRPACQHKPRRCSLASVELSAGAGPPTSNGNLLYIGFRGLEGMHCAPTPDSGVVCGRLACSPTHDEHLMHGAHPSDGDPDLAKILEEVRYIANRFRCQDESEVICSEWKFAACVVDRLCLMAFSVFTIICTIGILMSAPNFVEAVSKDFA
In short: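 Rat α7 nAChR cRNA (5–50 ng/µL, 50 nL) injected into Xenopus oocytes kept at 19 °C in ND96 (pH 7.4) plus gentamycin; two-electrode voltage clamp 2–10 days later at −70 mV. Peptide applied once three agonist responses differed <10%, added to static bath and incubated 3–10 min before agonist. IC50 and nH from concentration–response curve fit; 95% confidence intervals.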

[3] = Inhibition ratio of rat alpha 3 beta 2 nicotinic acetylcholine receptor (nAChR) to that of at alpha 7 nicotinic acetylcholine receptor (nAChR)

Row | Compound | IC50 [1] | IC50 [2] | Ratio [3]
1 | C[C@H](NC(=O)[C@H](C)NC(=O)[C@H](CS)NC(=O)[C@H](C)NC(=O)[C@H]1CCCN1C(=O)[C@H](Cc1cnc[nH]1)NC(=O)[C@H](CO)NC(=O)[C@H](CS)NC(=O)[C@@H](N)CS)C(=O)N[C@@H](CC(N)=O)C(=O)N[C@@H](CC(N)=O)C(=O)N[C@@H](CCC(N)=O)C(=O)N[C@@H](CC(=O)O)C(=O)N[C@@H](Cc1ccc(O)cc1)C(=O)N[C@@H](CS)C(N)=O | 5.84 nM |  | 
2 | C[C@H](NC(=O)[C@H](CS)NC(=O)[C@H](C)NC(=O)[C@H]1CCCN1C(=O)[C@H](CC1=CNCN1)NC(=O)[C@H](CO)NC(=O)[C@H](CS)NC(=O)[C@H](CS)NC(=O)CN)C(=O)N[C@@H](CC(N)=O)C(=O)N[C@@H](CC(N)=O)C(=O)N[C@@H](CCC(N)=O)C(=O)N[C@@H](CC(=O)O)C(=O)N[C@@H](Cc1ccc(O)cc1)C(=O)N[C@@H](CS)C(N)=O | 0.17 nM |  | 
3 | C[C@H](NC(=O)[C@H](C)NC(=O)[C@H](CS)NC(=O)[C@H](C)NC(=O)[C@H]1CCCN1C(=O)[C@H](Cc1cnc[nH]1)NC(=O)[C@H](CO)NC(=O)[C@H](CS)NC(=O)[C@H](CS)NC(=O)CNC(=O)CN)C(=O)N[C@@H](CC(N)=O)C(=O)N[C@@H](CC(N)=O)C(=O)N[C@@H](CCC(N)=O)C(=O)N[C@@H](CC(=O)O)C(=O)N[C@@H](Cc1ccc(OS(=O)(=O)O)cc1)C(=O)N[C@@H](CS)C(N)=O | 0.64 nM |  | 
4 | CC[C@H](C)[C@H](NC(=O)[C@H](Cc1c[nH]cn1)NC(=O)[C@H](CCC(N)=O)NC(=O)[C@H](CC(N)=O)NC(=O)[C@H](CC(N)=O)NC(=O)CNC(=O)[C@H](C)NC(=O)[C@H](CS)NC(=O)[C@H](C)NC(=O)[C@@H]1CCCN1C(=O)[C@H](Cc1c[nH]cn1)NC(=O)[C@H](CO)NC(=O)[C@H](CS)NC(=O)[C@H](CS)NC(=O)CN)C(=O)N[C@@H](CS)C(N)=O | 1.1 nM |  | 
5 | C[C@H](NC(=O)[C@H](C)NC(=O)[C@H](CS)NC(=O)[C@H](C)NC(=O)[C@H]1CCCN1C(=O)[C@H](Cc1cnc[nH]1)NC(=O)[C@H](CO)NC(=O)[C@H](CS)NC(=O)[C@H](CS)NC(=O)CNC(=O)CN)C(=O)N[C@@H](CC(N)=O)C(=O)N[C@@H](CC(N)=O)C(=O)N[C@@H](CCC(N)=O)C(=O)N[C@@H](CC(=O)O)C(=O)N[C@@H](Cc1ccc(O)cc1)C(=O)N[C@@H](CS)C(=O)O | 0.54 nM |  | 
6 | C[C@H](NC(=O)[C@H](C)NC(=O)[C@H](CS)NC(=O)[C@H](C)NC(=O)[C@H]1CCCN1C(=O)[C@H](Cc1c[nH]cn1)NC(=O)[C@H](CO)NC(=O)[C@H](CS)NC(=O)[C@H](CS)NC(=O)CNC(=O)CNC(=O)CN)C(=O)N[C@@H](CC(N)=O)C(=O)N[C@@H](CC(N)=O)C(=O)N[C@@H](CCC(N)=O)C(=O)N[C@@H](CC(=O)O)C(=O)N[C@@H](Cc1ccc(O)cc1)C(=O)N[C@@H](CS)C(N)=O | 0.2 nM |  | 
7 | CC(C)C[C@H](NC(=O)[C@H](CC(N)=O)NC(=O)[C@H](CO)NC(=O)[C@H](Cc1cnc[nH]1)NC(=O)[C@H](CCC(=O)O)NC(=O)[C@H](CC(C)C)NC(=O)[C@H](Cc1cnc[nH]1)NC(=O)[C@H](CS)NC(=O)[C@@H](NC(=O)[C@@H]1CCCN1C(=O)[C@H](CC(N)=O)NC(=O)[C@H](CO)NC(=O)[C@H](CS)NC(=O)[C@H](CS)NC(=O)CN)C(C)C)C(=O)N[C@@H](CS)C(N)=O | 0.5 nM |  | 
8 | C[C@H](NC(=O)[C@H](C)NC(=O)[C@H](CS)NC(=O)[C@H](C)NC(=O)[C@H]1CCCN1C(=O)[C@H](Cc1c[nH]cn1)NC(=O)[C@H](CO)NC(=O)[C@H](CS)NC(=O)[C@H](CS)NC(=O)CNC(=O)CN)C(=O)N[C@@H](CC(N)=O)C(=O)N[C@@H](CC(N)=O)C(=O)N[C@@H](CCC(N)=O)C(=O)N[C@@H](CC(=O)O)C(=O)N[C@@H](Cc1ccc(O)cc1)C(=O)N[C@@H](CS)C(N)=O | 0.28 nM and 0.3 nM | 76 nM | 0.004
9 | CC(C)C[C@H](NC(=O)[C@H](CC(N)=O)NC(=O)[C@H](CO)NC(=O)[C@H](Cc1c[nH]cn1)NC(=O)[C@H](CCC(=O)O)NC(=O)[C@H](CC(C)C)NC(=O)[C@H](Cc1c[nH]cn1)NC(=O)[C@H](CS)NC(=O)[C@@H](NC(=O)[C@@H]1CCCN1C(=O)[C@H](CC(N)=O)NC(=O)[C@H](CO)NC(=O)[C@H](CS)NC(=O)[C@H](CS)NC(=O)CN)C(C)C)C(=O)N[C@@H](CS)C(N)=O |  |  | 0.0025
